Legend:
[1] = Selectivity index, ratio of IC50 for rat L6 cells to IC50 for Plasmodium falciparum K1; format: toxicity, cell-based; conditions: rat L6 cells (cytotoxicity) versus Plasmodium falciparum K1, read-out: Ratio IC50
[2] = test system: Trypanosoma cruzi; assay: Antiparasitic activity against Trypanosoma cruzi Tulahuen C2C4; format: functional, organism-based
[3] = test system: L6; assay: Cytotoxicity against rat L6 cells; format: cell-based
Procedure, shortened: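 Cytotoxicity was measured on rat skeletal myoblast L6 cells, with the IC50 as read-out.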

[4] = test system: Plasmodium falciparum; assay: Antiparasitic activity against Plasmodium falciparum K1; format: functional, organism-based
[5] = test system: Leishmania donovani; assay: Antiparasitic activity against Leishmania donovani […]; format: functional, organism-based
Procedure, shortened: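 Leishmania donovani MHOM-ET-67/L82 tested as axenic amastigotes; IC50 determined.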

[6] = test system: Trypanosoma brucei rhodesiense; assay: Antiparasitic activity against Trypanosoma brucei rhodesiense STIB900; format: functional, organism-based

| Compound | IC50 [2] [µM] | IC50 [4] [µM] | IC50 [5] [µM] | IC50 [6] [µM] | selectivity ratio [1] | IC50 [3] [µM] |
| --- | --- | --- | --- | --- | --- | --- |
| Clc1ccc2[nH]c3c[n+](Cc4ccc(C[n+]5ccc6c(c5)[nH]c5ccc(Cl)cc56)cc4)ccc3c2c1 | > 51.7 | 0.223 | 19.9 | 1 | 78 | 17.4 |
| Clc1ccc2[nH]c3c[n+](Cc4ccc(-c5ccc(C[n+]6ccc7c(c6)[nH]c6ccc(Cl)cc67)cc5)cc4)ccc3c2c1 | > 45.7 | 0.056 | 68.4 | 2.5 | 408 | 23 |
| O=C(O)c1cn(C2CC2)c2cc(N3CCN(Cc4ccc(C[n+]5ccc6c(c5)[nH]c5ccc(Cl)cc56)cc4)CC3)c(F)cc2c1=O | > 44.6 | > 7.4 | 61.6 | 92.5 |  | 121 |
| Clc1ccc2[nH]c3c[n+](Cc4cccc(C[n+]5ccc6c(c5)[nH]c5ccc(Cl)cc56)c4)ccc3c2c1 | 5.9 | 0.121 | 0.2 | 1.2 | 32 | 3.8 |
| C[n+]1ccc2c(c1)[nH]c1ccc(Cl)cc12 [NOSTOCARBOLINE] | > 87.1 | 0.194 | 34.3 | 70.5 | 622 | 121 |

The next lines start with results.

| IC50 [2] [µM] | IC50 [4] [µM] | IC50 [5] [µM] | IC50 [6] [µM] | Compound | selectivity ratio [1] | IC50 [3] [µM] |
| --- | --- | --- | --- | --- | --- | --- |
| 10 | 0.023 | 0.6 | 1.2 | Clc1ccc2[nH]c3c[n+](CCCCCCCCCCCC[n+]4ccc5c(c4)[nH]c4ccc(Cl)cc45)ccc3c2c1 | 186 | 4.3 |
| > 56.6 | 0.113 | 9.6 | 1.1 | Clc1ccc2[nH]c3c[n+](C/C=C\C[n+]4ccc5c(c4)[nH]c4ccc(Cl)cc45)ccc3c2c1 | 540 | 61.1 |
| 10.6 | 0.738 | 34.7 | 6.4 | Clc1ccc2[nH]c3c[n+](CC#CC[n+]4ccc5c(c4)[nH]c4ccc(Cl)cc45)ccc3c2c1 | 39 | 28.5 |
| 36.2 | 0.02 | 6.6 | 1.2 | Clc1ccc2[nH]c3c[n+](CCCCCC[n+]4ccc5c(c4)[nH]c4ccc(Cl)cc45)ccc3c2c1 | 1810 | 36.2 |
| 31.4 | 0.018 | 2.3 | 0.9 | Clc1ccc2[nH]c3c[n+](CCCCCCCC[n+]4ccc5c(c4)[nH]c4ccc(Cl)cc45)ccc3c2c1 | 423 | 7.5 |
| 36.6 | 0.014 | 0.9 | 1.1 | Clc1ccc2[nH]c3c[n+](CCCCCCCCCC[n+]4ccc5c(c4)[nH]c4ccc(Cl)cc45)ccc3c2c1 | 575 | 8.2 |
| 51.1 | 0.018 | 8.6 | 1.2 | Clc1ccc2[nH]c3c[n+](CCOCC[n+]4ccc5c(c4)[nH]c4ccc(Cl)cc45)ccc3c2c1 | 2620 | 47.9 |

Source: ChEMBL document CHEMBL1155825, “Potent and selective antiplasmodial activity of the cyanobacterial alkaloid nostocarboline and its dimers” (Bioorg Med Chem Lett, 2008)
